This is an account of results in ChEMBL document CHEMBL3627607, “A Novel Pyrazolopyridine with in Vivo Activity in Plasmodium berghei- and Plasmodium falciparum-Infected Mouse Models from Structure-Activity Relationship Studies around the Core of Recently Identified Antimalarial Imidazopyridazines” (J Med Chem, 2015).

The source made the active and inactive calls. The calls are words filed in the database; no cut-off is given here.

A short description of data set [1]: Selectivity index, ratio of IC50 for CHO cells to IC50 for multidrug resistant Plasmodium falciparum K1. Type of data set: toxicity, cell-based. Particulars: hamster, read-out: Ratio IC50.
Data set [2] has as its system Plasmodium berghei. In words: Antiplasmodial activity against Plasmodium berghei ANKA expressing GFP infected in mouse assessed as reduction of parasitemia level at 10 mg/kg, po qd for 4 days measured on day 4 post last dose by flow cytometric analysis relative to control. It counts as functional. On the set-up: scale not given: the % may be the effect or the level left. In outline: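 Mice (n = 3) infected with GFP-transfected P. berghei ANKA. Test agents were suspended in HPMC vehicle (0.5% w/v hydroxypropylmethylcellulose, 0.5% v/v benzyl alcohol, 0.4% v/v Tween 80, 0.9% w/v NaCl in water). Dosed orally at 4, 24, 48 and 72 h post-infection. Parasitemia read by flow cytometry on day 4 (96 h), detection limit 0.1%. Activity = control-minus-treated mean % parasitemia, relative to control.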

A further data set deals with Blood. Put plainly: Drug metabolism in mouse assessed as 5-(3-(Cyclopropylsulfonyl)phenyl)-3-(4-(methylsulfonyl)-phenyl)pyrazolo[1,5-a]pyridine level in blood at 50 mg/kg, po after 24 hrs. It counts as ADME, organism-based. Particulars: in vivo. In outline:
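Snapshot whole-blood levels of parent and its sulfone metabolite at 1, 4 and 24 h after the first 50 mg/kg oral dose. Samples came from the P. berghei-infected efficacy mice, dosed in HPMC suspension vehicle.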

Data set [3] in a line: Tmax in Plasmodium falciparum 3D7 infected in non-myelodepleted NOD-SCID IL2Rgammanull mouse engrafted with human erythrocytes at 1.5 mg/kg, po. Type of data set: ADME, organism-based. As to conditions: in vivo. In outline: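 Humanized NSG mice infected with P. falciparum received one oral dose per day for 4 consecutive days. Blood was sampled for exposure, with levels of both parent and its main active metabolite measured. Tmax was taken from the blood concentration–time profile after oral dosing.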

Data set [4] is described as follows: AUC (0 to 8 hrs) in Plasmodium falciparum 3D7 infected in non-myelodepleted NOD-SCID IL2Rgammanull mouse engrafted with human erythrocytes at 10 mg/kg, po. It counts as ADME, organism-based. On the set-up: time < 8 hr, dose 10 mg/kg, route oral. As to conditions: in vivo. The method, boiled down: (§1)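 Engrafted NSG (scid IL2Rgc null) mice infected with P. falciparum were given one oral dose per day for four days. Blood was sampled to measure parent and its sulfone metabolite.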

Data set [5] is described as follows: Cmax in Plasmodium falciparum 3D7 infected in non-myelodepleted NOD-SCID IL2Rgammanull mouse engrafted with human erythrocytes at 0.5 mg/kg, po. Type of data set: ADME, organism-based. On the set-up: dose 0.5 mg/kg, route oral. As to conditions: in vivo. The method, boiled down: as §1
The nature of data set [6]: Oral bioavailability in rat at 15 mg/kg. Type of data set: ADME, organism-based. Particulars: in vivo.
Data set [7] has as its system Plasmodium berghei. In words: Antiplasmodial activity against Plasmodium berghei ANKA expressing GFP infected in mouse assessed as mouse cured from disease at 50 mg/kg, po qd for 4 days. It counts as functional, organism-based.
Data set [8] in a line: Cmax in Plasmodium falciparum 3D7 infected in non-myelodepleted NOD-SCID IL2Rgammanull mouse engrafted with human erythrocytes at 30 mg/kg, po. On the set-up: dose 30 mg/kg, route oral. As to conditions: in vivo. It counts as ADME, organism-based. In outline:
as §1

The nature of data set [9]: Selectivity index, ratio of IC50 for CHO cells to IC50 for Plasmodium falciparum NF54. Type of data set: toxicity, cell-based. As to conditions: hamster, read-out: Ratio IC50.
Data set [10] is described as follows: Cmax in Plasmodium falciparum 3D7 infected in non-myelodepleted NOD-SCID IL2Rgammanull mouse engrafted with human erythrocytes at 1.5 mg/kg, po. Type of data set: ADME, organism-based. On the set-up: dose 1.5 mg/kg, route oral. Particulars: in vivo. The method, boiled down: as §1
The subject of the next data set is Liver microsome. In words: Drug metabolism in rat liver microsomes assessed as 5-(3-(Cyclopropylsulfonyl)phenyl)-3-(4-(methylsulfonyl)-phenyl)pyrazolo[1,5-a]pyridine formation at 10 uM after 1 hr by LC-MS/MS analysis. Type of data set: ADME. The method, boiled down:
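Metabolites identified by LC-ESI-MS/MS after in vitro incubation with rat liver microsomes.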
On the technique in general: Liver microsomes are vesicles of endoplasmic reticulum, rich in cytochrome P450 enzymes.

Data set [11] in a line: Selectivity index, ratio of IC50 for African green monkey VERO cells to IC50 for Plasmodium falciparum NF54. Type of data set: toxicity, cell-based. As to conditions: read-out: Ratio IC50.
Data set [12] has as its system Plasmodium berghei. Put plainly: Antiplasmodial activity against Plasmodium berghei ANKA expressing GFP infected in mouse assessed as means survival days at 3 mg/kg, po qd for 4 days. Type of data set: functional. The method, boiled down:
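Mice (n = 3) infected with GFP-transfected P. berghei ANKA. Compounds dissolved or suspended in HPMC vehicle (0.5% w/v hydroxypropylmethylcellulose, 0.5% v/v benzyl alcohol, 0.4% v/v Tween 80, 0.9% w/v NaCl in water). Dosed orally 4, 24, 48 and 72 h after infection. Parasitemia read by flow cytometry (detection limit 0.1%). Survival recorded as mean survival time in days.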

Broadly, the Tmax is the time from dosing to the highest level. In general, AUC(0-t) refers to exposure summed from dosing to a finite time, without extrapolation to infinity. By Cmax is commonly meant the maximum level reached in the sampled fluid or tissue. As a reminder, the bioavailability is the share of a dose that reaches the circulation, judged against a reference dose that is usually intravenous. As to `C[S+]([O-])c1ccc(-c2cnn3ccc(-c4cccc(S(=O)(=O)C5CC5)c4)cc23)cc1` (centres undefined), the selectivity ratio in [1], in data set [9] and in data set [11] was greater than 1000 throughout. Moreover, the Activity in the data set with Plasmodium berghei [2] is 99.9%. The Drug metabolism in the data set on Blood is 3.1 µM; in the data set on Liver microsome, “metabolite_detected”. In [3], the Tmax came to 30 min. In data set [4], this compound showed an AUC(0-t) at 8 h of 293 ng·h/mL. Besides, the Cmax was 4 ng/mL in [5], 226 ng/mL in [8] and 30 ng/mL in data set [10]. In addition, the bioavailability in [6] was 14%. For the same compound, the outcome with Plasmodium berghei [7] was Active. In addition, the MSD with Plasmodium berghei [12] was 7 days.
